Source: PubChem BioAssay (several laboratories)
STAT1 act-1: activators of IFN-gamma induced STAT1 signaling. AID 932. activation (% of control), % at 5.5 µM. NIH 3T3 STAT1-luciferase reporter, luminescence; 100% = IFN-gamma alone, no compound. 2.6% of 200,000 active;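 active means activation above the screen-wide mean activation plus 3 SD, cut at about 130% in these data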;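 further: raw ratio to IFN-gamma control signal so 100% means no change and 0% no light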
FLuc inh counter: Photinus pyralis luciferase inhibition counter-screen | ATPLite firefly luciferase biochemical luminescence, 10 min | inhibition, % at 10 µM | 1.5% of 200,000 active | AID 1006;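 active means inhibition above about 50% when tested at 10 µM, limit read from the data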
Target sequence (P08659 whole entry, looked up): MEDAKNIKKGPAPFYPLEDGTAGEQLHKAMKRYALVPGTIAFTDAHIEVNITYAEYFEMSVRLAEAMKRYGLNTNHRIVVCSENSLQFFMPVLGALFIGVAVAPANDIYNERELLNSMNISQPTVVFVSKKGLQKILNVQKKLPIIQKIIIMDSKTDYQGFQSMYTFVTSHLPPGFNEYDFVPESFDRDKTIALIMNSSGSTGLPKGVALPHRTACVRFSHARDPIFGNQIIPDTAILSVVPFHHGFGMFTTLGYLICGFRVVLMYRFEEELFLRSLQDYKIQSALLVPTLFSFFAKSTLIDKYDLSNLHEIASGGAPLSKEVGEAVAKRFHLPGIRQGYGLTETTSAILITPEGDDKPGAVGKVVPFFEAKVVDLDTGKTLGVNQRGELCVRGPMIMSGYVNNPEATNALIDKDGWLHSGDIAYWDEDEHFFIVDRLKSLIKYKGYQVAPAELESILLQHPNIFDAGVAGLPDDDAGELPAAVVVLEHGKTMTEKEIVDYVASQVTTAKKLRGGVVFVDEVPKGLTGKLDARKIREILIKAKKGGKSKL
STAT3 act-1: increases IL-6 driven STAT3 reporter signal. U3A cells, IL-6 STAT3-luciferase reporter, luminescence; 100% = signal with IL-6 EC80 alone. 0.91% of 190,000 active. AID 871. activation (% of control), % at 5.6 µM;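 active means activation above the screen-wide mean of compound activation plus 3 SD, cut at about 130% in these data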;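 further: 0% = background luminescence of wells with medium and substrate only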
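Test system: Human STAT1-deficient U3A cells with stable STAT3-luciferase reporter | Also added: Interleukin-6, 33 ng/mL | Timing: Compound pre-incubation 1 h before IL-6, then 6 h stimulation at 37 °C | Technique: Luciferase reporter luminescence | Read-out: Percent of IL-6-only median luminescence | Benchmarks: IL-6-only wells as 100% reference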
FLuc stim CS: firefly luciferase counter-screen for stimulation assays. ATPlite luciferase biochemical, luminescence, 10 min; 0 = ATP-free wells, 1 = DMSO control. P08659. activation factor at 10 µM. 200,000 tested, under 10 active. AID 1027;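 active means luciferase activation factor, scaled between plate controls, of at least 2 with compound at 10 µM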
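Material: Luciferase/luciferin reagent mix; Doses: test compounds dosed from 2 mM stocks in 100% DMSO; Schedule: 10 min incubation after luciferase reagent addition, room temperature; Measured by: luminescence from luciferase reaction; Read-out: luminescence gain marking luciferase activators.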
STAT3 blocker: inhibitors of IL-6 induced STAT3 signaling; U3A cells, IL-6 STAT3-luciferase reporter, luminescence; host cell line lacks STAT1; AID 862; 0.89% of 190,000 active; inhibition, % at 5.5 µM;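 active means inhibition above the mean inhibition across all screened compounds plus 3 SD, cut at about 44% in these data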;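 further: 0% = DMSO only wells and 100% = 100 µM nifuroxazide control wells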
STAT1 blocker: reduces IFN-gamma driven STAT1 reporter signal; inhibition, % at 5.5 µM; AID 920; 0.35% of 200,000 active; NIH 3T3 STAT1-luciferase reporter, luminescence;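 active means inhibition above a set limit, the mean inhibition across all tested compounds plus 3 SD, cut at about 34% in these data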;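 further: 0% = IFN-gamma with DMSO and 100% = IFN-gamma with 300 µM nifuroxazide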
STAT3 act-2: confirmation of STAT3 signaling activators; potentiation (% of control), % at 5.7 µM; U3A STAT3-luciferase reporter, IL-6 potentiation, luminescence; U3A cells lack STAT1; 100 means same as IL-6 alone; shares compounds with STAT3 act-1; 64% of 1,200 active;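 active means percent activation of the STAT3 luciferase reporter above a set limit taken from the earlier primary screen, cut at about 130% in these data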;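 further: 0% = background signal of medium plus substrate and 100% = median of IL-6 with DMSO wells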
NFkB act STAT3ct: counter-screen for STAT3 activators: NF-kappaB activation; shares compounds with STAT3 act-1; human cells, NF-kappaB reporter activation; activation (% of control), % at 5.7 µM; 11% of 1,200 active; in the data active means activation above about 120%;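 further: reporter induced by TNF-alpha stimulation; 100% = median of stimulated DMSO wells and 0% = no signal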
STAT1 act-2: STAT1 activation in STAT3 activator counter-screen | activation (% of control), % at 5.7 µM | 13% of 1,200 active | NIH 3T3 STAT1-luciferase reporter, IFN-gamma, luminescence | shares compounds with STAT3 act-1;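 active means activation above the solvent-only control well mean plus 3 SD, set per screening run, cut at about 120% in these data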;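 further: 100% = IFN-gamma with DMSO median signal so 100% means no change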
Active calls of the source: *; . = not tested or not shown. In the library only some 4.9% were active in any assay of this set; here they are far more common.

SMILES	STAT1 act-1	FLuc inh counter	STAT3 act-1	FLuc stim CS	STAT3 blocker	STAT1 blocker	STAT3 act-2	NFkB act STAT3ct	STAT1 act-2
Cc1ccc(C(=O)Nc2cc(Cl)ccc2OC(=O)c2ccc(C)cc2)cc1	96	20	140*	0.8	-45	5	123	119	93
O=C1Cn2c(nc3ccccc32)N1c1cccc(C(F)(F)F)c1	98	3	136*	1	-37	2	115	106	111
COc1cccc(-n2c(N)c(-c3nc4ccccc4[nH]3)sc2=S)c1	105	-1	94	1	17	-6	.	.	.
CCOC(=O)N/N=C/c1c[nH]c2ccccc12	95	2	114	1	-10	3	.	.	.
OCC1(Cc2cccc(F)c2)CCN(Cc2ccc3cccc(F)c3n2)CC1	108	-10	98	1.1	5	-10	.	.	.
CCOc1ccc(C=Nc2cccc3ncccc23)cc1	93	21	149*	0.8	-59	6	148*	102	119
CSc1ncc(CN2CCc3c([nH]c4ccccc34)C2c2cccc(O)c2)cn1 (stereo not given)	106	-6	154*	1.1	-53	-8	147*	103	99
CCn1c(SCc2ccccc2Cl)nc2ccccc21	118	21	97	0.8	7	-20	.	.	.
CC(C)Cn1c(N)c(C(=O)COC(=O)c2ccc([N+](=O)[O-])o2)c(=O)n(C)c1=O	92	-4	94	1	11	10	.	.	.
CC(CNC(=O)CCc1nnc(CCC2CCCCC2)o1)c1ccccc1 (stereo not given)	106	0	115	1	-12	-8	.	.	.
Cc1oc(-c2cccs2)nc1CN1CCN(C(C)C)C(CCO)C1 (stereo not given)	102	-5	104	1.1	1	-5	.	.	.
Nc1cc([N+](=O)[O-])ccc1Nc1ccccc1	89	-3	108	1	-5	11	.	.	.
CCOC(=O)C1CCN(c2nc(-c3ccc(Br)cc3)nc3ccccc23)CC1	95	-4	142*	1	-40	5	137*	98	89
CCOc1ccc(Nc2nc(C)cc(C)c2C#N)cc1	93	1	140*	1	-45	2	126	102	104
Cn1c(Cc2c[nH]c3ccccc23)n[nH]c1=S	98	9	155*	0.9	-54	2	133	104	95
O=C(Nc1nc2ccccc2n1CCN1CCCC1)c1ccc(Cl)cc1	122	6	150*	0.9	-55	-22	143*	117	127*
CC1(C)Cc2ccccc2-c2nnc(SCc3ccccc3)n21	99	2	77	1	29	1	.	.	.
Nc1nnc(Cc2c[nH]c3ccccc23)s1	90	-5	143*	1.1	-41	11	154*	113	102
CCn1cc(CN2CCc3c([nH]c4ccccc34)C2c2ccc(F)c(OC)c2)c(C)n1 (stereo not given)	100	-3	111	1	-7	-1	.	.	.
CCN(CC)c1ccc(NC(=O)c2cc(Cl)ccc2OC)cc1	95	3	162*	1	-62	5	151*	112	99
CCCC(CCC)=NNC(=O)c1ccccc1F	116	2	104	1	-3	-18	.	.	.
C=CCOc1ccc(/C=C/C(=O)Nc2ccc(C(=O)NC)cc2)cc1	94	-5	106	1.1	-4	7	.	.	.
N#CCN1C(=O)C2CCCN2c2ccc(S(=O)(=O)N3CCOCC3)cc21 (stereo not given)	108	-4	105	1	-5	-9	.	.	.
COc1ccc(/C(C)=N/OCC(=O)N2CC3(C)CC2CC(C)(C)C3)cc1 (stereo not given)	100	-7	103	1.1	-2	-1	.	.	.
CS(=O)(=O)N1N=C(c2cccs2)CC1c1ccccc1O (stereo not given)	100	-4	102	1	0	-2	.	.	.
SMILES	STAT1 act-1	FLuc inh counter	STAT3 act-1	FLuc stim CS	STAT3 blocker	STAT1 blocker	STAT3 act-2	NFkB act STAT3ct	STAT1 act-2
c1ccc(-c2cc(-c3ccncc3)nc3ccc4ccccc4c23)cc1	98	-8	101	1.1	-4	3	.	.	.
Cc1cc(O)c(NC(=O)c2ccc(Br)o2)cc1C	89	21	161*	0.8	-71	12	151*	115	95
O=c1c([N+](=O)[O-])c(N2CCCC2)c2ccccc2n1-c1ccccc1	95	-7	95	1.1	8	4	.	.	.
Cc1oc(/N=C/c2ccc(O)cc2O)c(C#N)c1C	92	21	107	0.8	0	8	.	.	.
COc1cccc2cc3c(=O)n(-c4ccccc4)nc-3oc12	98	10	141*	0.9	-45	3	110	98	98
O=C1NC(=O)C(Nc2cccc3ccccc23)S1 (stereo not given)	92	-5	141*	1	-46	6	129	103	94
CC(=O)N(C)C(c1ccc(N(C)C)cc1)c1nnnn1-c1c(C)cccc1C (stereo not given)	101	-6	102	1.1	-3	-1	.	.	.
Cc1cccc(C)c1Nc1nnc(SC/C(O)=C(\C#N)c2nc3ccccc3[nH]2)s1	91	-2	143*	1	-55	10	152*	103	89
COc1ccc(S(=O)(=O)Nc2c(C(=O)O)[nH]c3ccccc23)cc1OC	101	2	141*	1	-42	-1	165*	110	100
CCCn1c(NC(=O)c2ccccc2)nc2ccccc21	102	-4	137*	1	-33	-3	113	106	100
Cc1cc(N/N=C/c2c[nH]c3ccccc23)c2ccccc2n1	96	-3	148*	1	-53	5	141*	100	88
COc1ccccc1CCc1nnc(CCC(=O)N(C)Cc2ccncc2C)o1	95	-8	106	1.1	0	5	.	.	.
O=C(N/N=C/c1ccccc1O)C1(O)c2ccccc2-c2ccccc21	100	4	103	1	-3	0	.	.	.
COc1ccc(C2c3[nH]c4ccccc4c3CCN2C(=O)c2ccc(=O)n(C)n2)c(F)c1 (stereo not given)	107	-4	148*	1	-50	-10	153*	104	108
